Data set [1] can be described thus: Cytotoxicity against BALB/c mouse splenic lymphocytes co-cultured with C57BL/6 mouse splenic lymphocytes assessed as reduction of cell viability after 72 hrs. The format is cell-based, Splenic lymphocyte. The conditions noted are these: BALB/c and C57BL/6, mouse.
In data set [2] the test system is Splenic lymphocyte. The experiment in a line: Immunosuppressive activity in BALB/c mouse splenic lymphocytes co-cultured with C57BL/6 mouse splenic lymphocytes assessed as inhibition of cell proliferation after 72 hrs by mixed lymphocyte reaction assay. The format is functional, cell-based. An outline of the steps:
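Stimulator BALB/c splenic lymphocytes (1 × 10⁷ cells/mL) were γ-irradiated with ⁶⁰Co for 7 min. They were co-cultured with fresh C57BL/6 splenic responder lymphocytes and compound at 25, 50 or 100 μM in RPMI 1640 with FCS for 72 h at 37 °C under 5% CO₂. Cells were then pulsed with [³H]thymidine for another 24 h to read proliferation.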

Data set [3] can be described thus: Inhibition of rabbit erythrocyte SAHase by DTNB-coupled assay. The arrangement: species or system Oryctolagus cuniculus. An outline of the steps:
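SAHase hydrolytic activity was measured by DTNB-coupled assay. Enzyme and compound were preincubated in phosphate buffer, pH 8.0, for 10 min before the reaction was started.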

By CC50 is commonly meant the concentration that lowers cell viability or growth by half. As usually defined, the IC50 is the concentration that inhibits the measured activity by half.

The source made the active and inactive calls. The calls are words filed in the database; no cut-off is given here.

`COC(=O)C(O)CCn1cnc2c(N)ncnc21` (racemic): the CC50 at 72 h in data set [1] is greater than 1000 µM. In data set [2], the outcome was Active. Besides, half-maximal inhibition in data set [3] (IC50) required 24.4 µM.

Turning to `COC(=O)C(=O)CCn1cnc2c(N)ncnc21`, in data set [1], the CC50 at 72 h was greater than 1000 µM. Moreover, the outcome in data set [2] was Active. The compound further registered an IC50 in data set [3] of 194 µM.

Consider `COC(=O)[C@H](O)CCn1cnc2c(N)ncnc21`, for which the CC50 at 72 h in data set [1] is greater than 1000 µM. Also, the outcome in data set [2] was Active. Besides, the IC50 in data set [3] worked out at 61.3 µM.

Regarding `COC(=O)[C@@H](O)CCn1cnc2c(N)ncnc21`, in data set [1], the CC50 at 72 h was greater than 1000 µM. For the same compound, the result in data set [2] was Active. The compound also came in with an IC50 in data set [3] of 21.2 µM.

(Values after ChEMBL document CHEMBL1142455, “Synthesis and biological evaluation of immunosuppressive agent DZ2002 and its stereoisomers” (Bioorg Med Chem, 2008).)
